# Biological target: Human immunodeficiency virus type 1 protease (Human immunodeficiency virus 1) (UniProt Q72874)
# Experiment: Antiviral activity against mutant virus HIV-1 mutant (84V/82F) strain
# Type: functional
# Settings: not given
# Summary of the method: (§1)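 I84V single and I84V/V82F double mutant HIV-1, both from in vitro selection under a cyclic urea inhibitor. IC90 measured by yield reduction assay.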
row,SMILES,IC90 mutant/IC90 WT
1,O=C(Nc1ncc[nH]1)c1cccc(CN2C(=O)N(Cc3cccc(C(=O)Nc4ncc[nH]4)c3)[C@H](Cc3ccccc3)[C@H](O)[C@@H](O)[C@H]2Cc2ccccc2)c1,0.7
2,Nc1ccc(CN2C(=O)N(Cc3ccc4[nH]ncc4c3)[C@H](Cc3ccccc3)[C@H](O)[C@@H](O)[C@H]2Cc2ccccc2)cc1-n1cncn1,20
3,O=C1N(Cc2cccc(NCc3nc4ccccc4[nH]3)c2)[C@H](Cc2ccccc2)[C@H](O)[C@@H](O)[C@@H](Cc2ccccc2)N1Cc1ccc2[nH]ncc2c1,3
4,O=C1N(Cc2cccc(NCc3nc4ccccc4s3)c2)[C@H](Cc2ccccc2)[C@H](O)[C@@H](O)[C@@H](Cc2ccccc2)N1Cc1ccc2[nH]ncc2c1,20
5,N=C(NO)c1cccc(CN2C(=O)N(Cc3cccc(/C(N)=N/O)c3)[C@H](Cc3ccccc3)[C@H](O)[C@@H](O)[C@H]2Cc2ccccc2)c1,0.7
6,Nc1ccc(CN2C(=O)N(Cc3ccc4[nH]ncc4c3)[C@H](Cc3ccccc3)[C@H](O)[C@@H](O)[C@H]2Cc2ccccc2)cc1-n1cccn1,50
7,Nc1ccc(CN2C(=O)N(Cc3ccc4[nH]ncc4c3)[C@H](Cc3ccccc3)[C@H](O)[C@@H](O)[C@H]2Cc2ccccc2)cc1-c1cc[nH]n1,20
8,O=C1N(Cc2cccc(-c3nc[nH]n3)c2)[C@H](Cc2ccccc2)[C@H](O)[C@@H](O)[C@@H](Cc2ccccc2)N1Cc1ccc2[nH]ncc2c1,18
9,O=C(Cc1ccccn1)c1cccc(CN2C(=O)N(Cc3ccc4[nH]ncc4c3)[C@H](Cc3ccccc3)[C@H](O)[C@@H](O)[C@H]2Cc2ccccc2)c1,5

# Biological target: Human immunodeficiency virus type 1 protease (Human immunodeficiency virus 1, UniProt Q72874)
# Experiment: Inhibitory activity against HIV protease
# Settings: not given
# Summary of the method: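 Ki for HIV protease, measured by cleavage of a fluorescent substrate with HPLC analysis, following the earlier method.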
row,SMILES,Ki [nM]
1,O=C1N(Cc2cccc(Cn3nccn3)c2)[C@H](Cc2ccccc2)[C@H](O)[C@@H](O)[C@@H](Cc2ccccc2)N1Cc1ccc2[nH]ncc2c1,0.081
2,Nc1ccc(CN2C(=O)N(Cc3ccc4[nH]ncc4c3)[C@H](Cc3ccccc3)[C@H](O)[C@@H](O)[C@H]2Cc2ccccc2)cc1-n1cncn1,0.029
3,O=C1N(Cc2cccc(Cn3cncn3)c2)[C@H](Cc2ccccc2)[C@H](O)[C@@H](O)[C@@H](Cc2ccccc2)N1Cc1ccc2[nH]ncc2c1,0.054
4,O=C(Cn1nccn1)c1cccc(CN2C(=O)N(Cc3ccc4[nH]ncc4c3)[C@H](Cc3ccccc3)[C@H](O)[C@@H](O)[C@H]2Cc2ccccc2)c1,0.046
5,O=C1N(Cc2cccc(Cn3cccn3)c2)[C@H](Cc2ccccc2)[C@H](O)[C@@H](O)[C@@H](Cc2ccccc2)N1Cc1ccc2[nH]ncc2c1,0.17
6,O=C(Cn1cccn1)c1cccc(CN2C(=O)N(Cc3ccc4[nH]ncc4c3)[C@H](Cc3ccccc3)[C@H](O)[C@@H](O)[C@H]2Cc2ccccc2)c1,0.063
7,O=C(O)c1cccc(CN2C(=O)N(Cc3ccc4[nH]ncc4c3)[C@H](Cc3ccccc3)[C@H](O)[C@@H](O)[C@H]2Cc2ccccc2)c1,0.049
8,O=C1N(Cc2cccc(NCc3nc4ccccc4[nH]3)c2)[C@H](Cc2ccccc2)[C@H](O)[C@@H](O)[C@@H](Cc2ccccc2)N1Cc1ccc2[nH]ncc2c1,0.016
9,O=C1N(Cc2cccc(Cn3ccnn3)c2)[C@H](Cc2ccccc2)[C@H](O)[C@@H](O)[C@@H](Cc2ccccc2)N1Cc1ccc2[nH]ncc2c1,0.11
10,O=C1N(Cc2cccc(NCc3nc4ccccc4s3)c2)[C@H](Cc2ccccc2)[C@H](O)[C@@H](O)[C@@H](Cc2ccccc2)N1Cc1ccc2[nH]ncc2c1,0.059
11,Cc1ccc(CN2C(=O)N(Cc3ccc4[nH]ncc4c3)[C@H](Cc3ccccc3)[C@H](O)[C@@H](O)[C@H]2Cc2ccccc2)cc1N,0.05
12,N=C(NO)c1cccc(CN2C(=O)N(Cc3cccc(/C(N)=N/O)c3)[C@H](Cc3ccccc3)[C@H](O)[C@@H](O)[C@H]2Cc2ccccc2)c1,< 0.01
13,Nc1ccc(CN2C(=O)N(Cc3ccc4[nH]ncc4c3)[C@H](Cc3ccccc3)[C@H](O)[C@@H](O)[C@H]2Cc2ccccc2)cc1-n1nccn1,0.059
14,Nc1ccc(CN2C(=O)N(Cc3ccc4[nH]ncc4c3)[C@H](Cc3ccccc3)[C@H](O)[C@@H](O)[C@H]2Cc2ccccc2)cc1-n1ccnn1,0.034
15,Cc1cccc(NC(=O)c2cccc(CN3C(=O)N(Cc4ccc5[nH]ncc5c4)[C@H](Cc4ccccc4)[C@H](O)[C@@H](O)[C@H]3Cc3ccccc3)c2)n1,0.04
16,CN(C)c1cccc(CN2C(=O)N(Cc3ccc4[nH]ncc4c3)[C@H](Cc3ccccc3)[C@H](O)[C@@H](O)[C@H]2Cc2ccccc2)c1,0.23
17,O=C1N(Cc2cccc(CCO)c2)[C@H](Cc2ccccc2)[C@H](O)[C@@H](O)[C@@H](Cc2ccccc2)N1Cc1ccc2[nH]ncc2c1,0.05
18,Nc1ccc(CN2C(=O)N(Cc3ccc4[nH]ncc4c3)[C@H](Cc3ccccc3)[C@H](O)[C@@H](O)[C@H]2Cc2ccccc2)cc1-n1cccn1,0.045
19,Nc1ccc(CN2C(=O)N(Cc3ccc4[nH]ncc4c3)[C@H](Cc3ccccc3)[C@H](O)[C@@H](O)[C@H]2Cc2ccccc2)cc1-c1cc[nH]n1,0.025
20,O=C1N(Cc2cccc(-c3nc[nH]n3)c2)[C@H](Cc2ccccc2)[C@H](O)[C@@H](O)[C@@H](Cc2ccccc2)N1Cc1ccc2[nH]ncc2c1,0.041
21,O=C(Cc1ccccn1)c1cccc(CN2C(=O)N(Cc3ccc4[nH]ncc4c3)[C@H](Cc3ccccc3)[C@H](O)[C@@H](O)[C@H]2Cc2ccccc2)c1,0.073

# Tested on: MT2
# Experiment: Antiviral potency evaluated by measuring accumulation of viral RNA transcripts 3 days after infection of MT-2 cells with HIV-1 RF
# Type: functional
# Settings: Homo sapiens, MT2, 72 h
row,SMILES,IC90 [nM]
1,O=C(Nc1ncc[nH]1)c1cccc(CN2C(=O)N(Cc3cccc(C(=O)Nc4ncc[nH]4)c3)[C@H](Cc3ccccc3)[C@H](O)[C@@H](O)[C@H]2Cc2ccccc2)c1,60
2,O=C1N(Cc2cccc(Cn3nccn3)c2)[C@H](Cc2ccccc2)[C@H](O)[C@@H](O)[C@@H](Cc2ccccc2)N1Cc1ccc2[nH]ncc2c1,32
3,Nc1ccc(CN2C(=O)N(Cc3ccc4[nH]ncc4c3)[C@H](Cc3ccccc3)[C@H](O)[C@@H](O)[C@H]2Cc2ccccc2)cc1-n1cncn1,35
4,O=C1N(Cc2cccc(Cn3cncn3)c2)[C@H](Cc2ccccc2)[C@H](O)[C@@H](O)[C@@H](Cc2ccccc2)N1Cc1ccc2[nH]ncc2c1,35
5,O=C(Cn1nccn1)c1cccc(CN2C(=O)N(Cc3ccc4[nH]ncc4c3)[C@H](Cc3ccccc3)[C@H](O)[C@@H](O)[C@H]2Cc2ccccc2)c1,15
6,O=C1N(Cc2cccc(Cn3cccn3)c2)[C@H](Cc2ccccc2)[C@H](O)[C@@H](O)[C@@H](Cc2ccccc2)N1Cc1ccc2[nH]ncc2c1,46
7,O=C(Cn1cccn1)c1cccc(CN2C(=O)N(Cc3ccc4[nH]ncc4c3)[C@H](Cc3ccccc3)[C@H](O)[C@@H](O)[C@H]2Cc2ccccc2)c1,15
8,O=C(O)c1cccc(CN2C(=O)N(Cc3ccc4[nH]ncc4c3)[C@H](Cc3ccccc3)[C@H](O)[C@@H](O)[C@H]2Cc2ccccc2)c1,750
9,O=C1N(Cc2cccc(NCc3nc4ccccc4[nH]3)c2)[C@H](Cc2ccccc2)[C@H](O)[C@@H](O)[C@@H](Cc2ccccc2)N1Cc1ccc2[nH]ncc2c1,63
10,O=C1N(Cc2cccc(Cn3ccnn3)c2)[C@H](Cc2ccccc2)[C@H](O)[C@@H](O)[C@@H](Cc2ccccc2)N1Cc1ccc2[nH]ncc2c1,30
11,O=C1N(Cc2cccc(NCc3nc4ccccc4s3)c2)[C@H](Cc2ccccc2)[C@H](O)[C@@H](O)[C@@H](Cc2ccccc2)N1Cc1ccc2[nH]ncc2c1,5
12,Cc1ccc(CN2C(=O)N(Cc3ccc4[nH]ncc4c3)[C@H](Cc3ccccc3)[C@H](O)[C@@H](O)[C@H]2Cc2ccccc2)cc1N,15
13,N=C(NO)c1cccc(CN2C(=O)N(Cc3cccc(/C(N)=N/O)c3)[C@H](Cc3ccccc3)[C@H](O)[C@@H](O)[C@H]2Cc2ccccc2)c1,300
14,Nc1ccc(CN2C(=O)N(Cc3ccc4[nH]ncc4c3)[C@H](Cc3ccccc3)[C@H](O)[C@@H](O)[C@H]2Cc2ccccc2)cc1-n1nccn1,12
15,Nc1ccc(CN2C(=O)N(Cc3ccc4[nH]ncc4c3)[C@H](Cc3ccccc3)[C@H](O)[C@@H](O)[C@H]2Cc2ccccc2)cc1-n1ccnn1,38
16,Cc1cccc(NC(=O)c2cccc(CN3C(=O)N(Cc4ccc5[nH]ncc5c4)[C@H](Cc4ccccc4)[C@H](O)[C@@H](O)[C@H]3Cc3ccccc3)c2)n1,3
17,CN(C)c1cccc(CN2C(=O)N(Cc3ccc4[nH]ncc4c3)[C@H](Cc3ccccc3)[C@H](O)[C@@H](O)[C@H]2Cc2ccccc2)c1,39
18,O=C1N(Cc2cccc(CCO)c2)[C@H](Cc2ccccc2)[C@H](O)[C@@H](O)[C@@H](Cc2ccccc2)N1Cc1ccc2[nH]ncc2c1,17
19,Nc1ccc(CN2C(=O)N(Cc3ccc4[nH]ncc4c3)[C@H](Cc3ccccc3)[C@H](O)[C@@H](O)[C@H]2Cc2ccccc2)cc1-n1cccn1,6
20,Nc1ccc(CN2C(=O)N(Cc3ccc4[nH]ncc4c3)[C@H](Cc3ccccc3)[C@H](O)[C@@H](O)[C@H]2Cc2ccccc2)cc1-c1cc[nH]n1,22
21,O=C1N(Cc2cccc(-c3nc[nH]n3)c2)[C@H](Cc2ccccc2)[C@H](O)[C@@H](O)[C@@H](Cc2ccccc2)N1Cc1ccc2[nH]ncc2c1,24
22,O=C(Cc1ccccn1)c1cccc(CN2C(=O)N(Cc3ccc4[nH]ncc4c3)[C@H](Cc3ccccc3)[C@H](O)[C@@H](O)[C@H]2Cc2ccccc2)c1,15

# Biological target: Human immunodeficiency virus type 1 protease (Human immunodeficiency virus 1) (UniProt Q72874)
# Experiment: Antiviral activity against indinavir virus (HIV-1 mutated at 10R/63P/71V/82T/84V and resistant to indinavir)
# Settings: not given
row,SMILES,IC90 mutant/IC90 WT
1,O=C(Nc1ncc[nH]1)c1cccc(CN2C(=O)N(Cc3cccc(C(=O)Nc4ncc[nH]4)c3)[C@H](Cc3ccccc3)[C@H](O)[C@@H](O)[C@H]2Cc2ccccc2)c1,0.4

# Biological target: Human immunodeficiency virus type 1 protease (Human immunodeficiency virus 1) (UniProt Q72874)
# Experiment: Antiviral activity against ritonavir virus (HIV-1 mutated at 46I/63P/71V/82F/84V and resistant to ritonavir)
# Type: functional
# Settings: not given
# Summary of the method: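 Mutant HIV-1 viruses carrying protease substitutions seen in ritonavir- or indinavir-treated patient isolates; the ritonavir virus carries 46I/63P/71V/82F/84V. IC90 read from a viral p24 readout, following the earlier method.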
row,SMILES,IC90 mutant/IC90 WT
1,O=C(Nc1ncc[nH]1)c1cccc(CN2C(=O)N(Cc3cccc(C(=O)Nc4ncc[nH]4)c3)[C@H](Cc3ccccc3)[C@H](O)[C@@H](O)[C@H]2Cc2ccccc2)c1,0.2
2,Nc1ccc(CN2C(=O)N(Cc3ccc4[nH]ncc4c3)[C@H](Cc3ccccc3)[C@H](O)[C@@H](O)[C@H]2Cc2ccccc2)cc1-n1cncn1,9
3,O=C1N(Cc2cccc(NCc3nc4ccccc4s3)c2)[C@H](Cc2ccccc2)[C@H](O)[C@@H](O)[C@@H](Cc2ccccc2)N1Cc1ccc2[nH]ncc2c1,25
4,Nc1ccc(CN2C(=O)N(Cc3ccc4[nH]ncc4c3)[C@H](Cc3ccccc3)[C@H](O)[C@@H](O)[C@H]2Cc2ccccc2)cc1-n1cccn1,70
5,Nc1ccc(CN2C(=O)N(Cc3ccc4[nH]ncc4c3)[C@H](Cc3ccccc3)[C@H](O)[C@@H](O)[C@H]2Cc2ccccc2)cc1-c1cc[nH]n1,2.1
6,O=C1N(Cc2cccc(-c3nc[nH]n3)c2)[C@H](Cc2ccccc2)[C@H](O)[C@@H](O)[C@@H](Cc2ccccc2)N1Cc1ccc2[nH]ncc2c1,3.8
7,O=C(Cc1ccccn1)c1cccc(CN2C(=O)N(Cc3ccc4[nH]ncc4c3)[C@H](Cc3ccccc3)[C@H](O)[C@@H](O)[C@H]2Cc2ccccc2)c1,10

# Tested on: not listed separately
# Experiment: Peak plasma concentration was measured in dogs
# Type: ADME, organism-based, Canis lupus familiaris
# Settings: dog
row,SMILES,Cmax [nM]
1,Nc1ccc(CN2C(=O)N(Cc3ccc4[nH]ncc4c3)[C@H](Cc3ccccc3)[C@H](O)[C@@H](O)[C@H]2Cc2ccccc2)cc1-n1cncn1,500
2,O=C(Cc1ccccn1)c1cccc(CN2C(=O)N(Cc3ccc4[nH]ncc4c3)[C@H](Cc3ccccc3)[C@H](O)[C@@H](O)[C@H]2Cc2ccccc2)c1,700

# Biological target: Human immunodeficiency virus type 1 protease (Human immunodeficiency virus 1) (UniProt Q72874)
# Experiment: Antiviral activity against mutant virus HIV-1 mutant (84V) strain
# Type: functional
# Settings: not given
# Summary of the method: as §1
row,SMILES,IC90 mutant/IC90 WT
1,O=C(Nc1ncc[nH]1)c1cccc(CN2C(=O)N(Cc3cccc(C(=O)Nc4ncc[nH]4)c3)[C@H](Cc3ccccc3)[C@H](O)[C@@H](O)[C@H]2Cc2ccccc2)c1,0.7
2,Nc1ccc(CN2C(=O)N(Cc3ccc4[nH]ncc4c3)[C@H](Cc3ccccc3)[C@H](O)[C@@H](O)[C@H]2Cc2ccccc2)cc1-n1cncn1,1
3,O=C1N(Cc2cccc(NCc3nc4ccccc4[nH]3)c2)[C@H](Cc2ccccc2)[C@H](O)[C@@H](O)[C@@H](Cc2ccccc2)N1Cc1ccc2[nH]ncc2c1,1
4,O=C1N(Cc2cccc(NCc3nc4ccccc4s3)c2)[C@H](Cc2ccccc2)[C@H](O)[C@@H](O)[C@@H](Cc2ccccc2)N1Cc1ccc2[nH]ncc2c1,3.3
5,N=C(NO)c1cccc(CN2C(=O)N(Cc3cccc(/C(N)=N/O)c3)[C@H](Cc3ccccc3)[C@H](O)[C@@H](O)[C@H]2Cc2ccccc2)c1,1
6,Nc1ccc(CN2C(=O)N(Cc3ccc4[nH]ncc4c3)[C@H](Cc3ccccc3)[C@H](O)[C@@H](O)[C@H]2Cc2ccccc2)cc1-n1cccn1,3.3
7,Nc1ccc(CN2C(=O)N(Cc3ccc4[nH]ncc4c3)[C@H](Cc3ccccc3)[C@H](O)[C@@H](O)[C@H]2Cc2ccccc2)cc1-c1cc[nH]n1,2.2
8,O=C1N(Cc2cccc(-c3nc[nH]n3)c2)[C@H](Cc2ccccc2)[C@H](O)[C@@H](O)[C@@H](Cc2ccccc2)N1Cc1ccc2[nH]ncc2c1,3.3
9,O=C(Cc1ccccn1)c1cccc(CN2C(=O)N(Cc3ccc4[nH]ncc4c3)[C@H](Cc3ccccc3)[C@H](O)[C@@H](O)[C@H]2Cc2ccccc2)c1,1

# — ChEMBL document CHEMBL1131003, “Nonsymmetric P2/P2' cyclic urea HIV protease inhibitors. Structure-activity relationship, bioavailability, and resistance profile of monoindazole-substituted P2 analogues” (J Med Chem, 1998)
